Source: ChEMBL document CHEMBL1125690, “Quinazoline antifolate thymidylate synthase inhibitors: heterocyclic benzoyl ring modifications” (J Med Chem, 1991)

Key:
L1210 = assay: In vitro inhibition of L1210 cell growth in culture.; type: functional, cell-based; details: Mus musculus
In short: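 L1210 mouse leukaemia cells grown in culture. The value reported is the IC50 for inhibition of cell growth.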

Thymidylate synthase = Thymidylate synthase (Mus musculus, UniProt P07607); assay: In vitro inhibition of partially purified L1210 thymidylate synthase (TS).
Chain of Thymidylate synthase (P07607 whole entry): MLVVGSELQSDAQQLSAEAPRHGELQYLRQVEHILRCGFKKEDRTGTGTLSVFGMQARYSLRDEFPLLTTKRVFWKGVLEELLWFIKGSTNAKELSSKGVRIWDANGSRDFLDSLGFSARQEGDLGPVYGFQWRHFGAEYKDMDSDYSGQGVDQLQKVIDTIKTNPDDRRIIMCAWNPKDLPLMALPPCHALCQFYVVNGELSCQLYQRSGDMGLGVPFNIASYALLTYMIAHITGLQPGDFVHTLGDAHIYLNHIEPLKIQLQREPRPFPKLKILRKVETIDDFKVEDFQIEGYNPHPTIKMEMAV

Compound	IC50 (L1210) [nM]	IC50 (Thymidylate synthase) [nM]
CCN(Cc1ccc2nc(C)[nH]c(=O)c2c1)c1ccc(C(=O)N[C@@H](CCC(=O)O)C(=O)O)nc1	640	150
Cc1nc(O)c2cc(CN(C)c3ccc(C(=O)N[C@H](CCC(=O)O)C(=O)O)s3)ccc2n1	7	–
Cc1nc2ccc(CN(C)c3cnc(C(=O)N[C@@H](CCC(=O)O)C(=O)O)nc3)cc2c(=O)[nH]1	1400	2340
C#CCN(Cc1ccc2nc(C)[nH]c(=O)c2c1)c1ccc(C(=O)N[C@@H](CCC(=O)O)C(=O)O)nc1	60	40
C#CCN(Cc1ccc2nc(C)nc(O)c2c1)c1cnc(C(=O)N[C@H](CCC(=O)O)C(=O)O)s1	8	230
Cc1nc2ccc(CN(CCF)c3ccc(C(=O)N[C@@H](CCC(=O)O)C(=O)O)nc3)cc2c(=O)[nH]1	140	160
CCCN(Cc1ccc2nc(C)nc(O)c2c1)c1ccc(C(=O)N[C@H](CCC(=O)O)C(=O)O)s1	400	1850
C=CCN(Cc1ccc2nc(C)nc(O)c2c1)c1cnc(C(=O)N[C@H](CCC(=O)O)C(=O)O)s1	13	1070
Cc1nc2ccc(CN(C)c3ccc(C(=O)N[C@@H](CCC(=O)O)C(=O)O)nc3)cc2c(=O)[nH]1	160	350
Cc1nc(O)c2cc(CN(CCO)c3ccc(C(=O)N[C@H](CCC(=O)O)C(=O)O)s3)ccc2n1	100	1200
Cc1nc(O)c2cc(CNc3cnc(C(=O)N[C@H](CCC(=O)O)C(=O)O)s3)ccc2n1	280	7120
Cc1nc(O)c2cc(CN(CC#N)c3ccc(C(=O)N[C@H](CCC(=O)O)C(=O)O)s3)ccc2n1	200	3080
Cc1nc(O)c2cc(CNc3ccc(C(=O)N[C@H](CCC(=O)O)C(=O)O)s3)ccc2n1	3000	24800
Cc1nc(O)c2cc(CN(CCCO)c3cnc(C(=O)N[C@H](CCC(=O)O)C(=O)O)s3)ccc2n1	60	1740
CCN(Cc1ccc2nc(C)[nH]c(=O)c2c1)c1ccc(C(=O)N[C@@H](CCC(=O)O)C(=O)O)cc1	–	260
O=C(O)CC[C@@H](NC(=O)c1ccc(N(CCF)Cc2ccc3nc(CF)nc(O)c3c2)s1)C(=O)O	670	1070
CCN(Cc1ccc2nc(C)nc(O)c2c1)c1ncc(C(=O)N[C@H](CCC(=O)O)C(=O)O)s1	900	760
C=CCN(Cc1ccc2nc(C)nc(O)c2c1)c1ccc(C(=O)N[C@H](CCC(=O)O)C(=O)O)s1	58	1680

Compound	IC50 (L1210) [nM]	IC50 (Thymidylate synthase) [nM]
CCN(Cc1ccc2nc(CF)nc(O)c2c1)c1ccc(C(=O)N[C@H](CCC(=O)O)C(=O)O)s1	110	930
CN(Cc1ccc2nc(CF)nc(O)c2c1)c1ccc(C(=O)N[C@H](CCC(=O)O)C(=O)O)s1	16	1360
Cc1nc(O)c2cc(CN(CCF)c3cnc(C(=O)N[C@H](CCC(=O)O)C(=O)O)s3)ccc2n1	20	190
CCN(Cc1ccc2nc(CF)nc(O)c2c1)c1cnc(C(=O)N[C@H](CCC(=O)O)C(=O)O)s1	100	220
Cc1nc(O)c2cc(CN(CCF)c3ccc(C(=O)N[C@H](CCC(=O)O)C(=O)O)s3)ccc2n1	100	550
Cc1nc2ccc(CN(C)c3ccc(C(=O)N[C@@H](CCC(=O)O)C(=O)O)cc3)cc2c(=O)[nH]1	–	250
C=CCN(Cc1ccc2nc(C)[nH]c(=O)c2c1)c1ccc(C(=O)N[C@@H](CCC(=O)O)C(=O)O)nc1	130	760
CCN(Cc1ccc2nc(C)nc(O)c2c1)c1ccc(C(=O)N[C@H](CCC(=O)O)C(=O)O)s1	16	580
CCN(Cc1ccc2nc(CO)nc(O)c2c1)c1ccc(C(=O)N[C@H](CCC(=O)O)C(=O)O)s1	2700	1030
Cc1nc(O)c2cc(CN(CCO)c3cnc(C(=O)N[C@H](CCC(=O)O)C(=O)O)s3)ccc2n1	20	420
CN(Cc1ccc2nc(CO)nc(O)c2c1)c1ccc(C(=O)N[C@H](CCC(=O)O)C(=O)O)s1	780	1360
Cc1nc(O)c2cc(CN(CCCO)c3ccc(C(=O)N[C@H](CCC(=O)O)C(=O)O)s3)ccc2n1	3000	3360
CN(Cc1ccc2nc(CO)nc(O)c2c1)c1cnc(C(=O)N[C@H](CCC(=O)O)C(=O)O)s1	300	490
CCN(Cc1ccc2nc(C)nc(O)c2c1)c1nnc(C(=O)N[C@H](CCC(=O)O)C(=O)O)s1	2400	940
CCN(Cc1ccc2nc(C)nc(O)c2c1)c1cnc(C(=O)N[C@H](CCC(=O)O)C(=O)O)s1	8	230
Cc1nc(O)c2cc(CN(C)c3cnc(C(=O)N[C@H](CCC(=O)O)C(=O)O)s3)ccc2n1	6	420
Cc1nc2ccc(CN(C)c3ccc(C(=O)N[C@@H](CCC(=O)O)C(=O)O)cn3)cc2c(=O)[nH]1	1600	4250
C#CCN(Cc1ccc2nc(C)nc(O)c2c1)c1ccc(C(=O)N[C@H](CCC(=O)O)C(=O)O)s1	60	440
